Blank lines part the entries; values can stand above or below the compound they belong to. Calls of active or inactive are those of the source. The rule behind the calls is not given here.
Experiments:
[1] = target: Fibroblast growth factor receptor 3 (Homo sapiens) (UniProt P22607); assay: Inhibition of human recombinant FGFR3 at 500 nM in presence of ATP by radiometric assay relative to control
[2] = target: T1, Mitogen-activated protein kinase kinase kinase 5 (Homo sapiens) (UniProt Q99683); assay: Inhibition of human recombinant MAP3K5 at 500 nM in presence of ATP by radiometric assay relative to control
T1 sequence (whole entry): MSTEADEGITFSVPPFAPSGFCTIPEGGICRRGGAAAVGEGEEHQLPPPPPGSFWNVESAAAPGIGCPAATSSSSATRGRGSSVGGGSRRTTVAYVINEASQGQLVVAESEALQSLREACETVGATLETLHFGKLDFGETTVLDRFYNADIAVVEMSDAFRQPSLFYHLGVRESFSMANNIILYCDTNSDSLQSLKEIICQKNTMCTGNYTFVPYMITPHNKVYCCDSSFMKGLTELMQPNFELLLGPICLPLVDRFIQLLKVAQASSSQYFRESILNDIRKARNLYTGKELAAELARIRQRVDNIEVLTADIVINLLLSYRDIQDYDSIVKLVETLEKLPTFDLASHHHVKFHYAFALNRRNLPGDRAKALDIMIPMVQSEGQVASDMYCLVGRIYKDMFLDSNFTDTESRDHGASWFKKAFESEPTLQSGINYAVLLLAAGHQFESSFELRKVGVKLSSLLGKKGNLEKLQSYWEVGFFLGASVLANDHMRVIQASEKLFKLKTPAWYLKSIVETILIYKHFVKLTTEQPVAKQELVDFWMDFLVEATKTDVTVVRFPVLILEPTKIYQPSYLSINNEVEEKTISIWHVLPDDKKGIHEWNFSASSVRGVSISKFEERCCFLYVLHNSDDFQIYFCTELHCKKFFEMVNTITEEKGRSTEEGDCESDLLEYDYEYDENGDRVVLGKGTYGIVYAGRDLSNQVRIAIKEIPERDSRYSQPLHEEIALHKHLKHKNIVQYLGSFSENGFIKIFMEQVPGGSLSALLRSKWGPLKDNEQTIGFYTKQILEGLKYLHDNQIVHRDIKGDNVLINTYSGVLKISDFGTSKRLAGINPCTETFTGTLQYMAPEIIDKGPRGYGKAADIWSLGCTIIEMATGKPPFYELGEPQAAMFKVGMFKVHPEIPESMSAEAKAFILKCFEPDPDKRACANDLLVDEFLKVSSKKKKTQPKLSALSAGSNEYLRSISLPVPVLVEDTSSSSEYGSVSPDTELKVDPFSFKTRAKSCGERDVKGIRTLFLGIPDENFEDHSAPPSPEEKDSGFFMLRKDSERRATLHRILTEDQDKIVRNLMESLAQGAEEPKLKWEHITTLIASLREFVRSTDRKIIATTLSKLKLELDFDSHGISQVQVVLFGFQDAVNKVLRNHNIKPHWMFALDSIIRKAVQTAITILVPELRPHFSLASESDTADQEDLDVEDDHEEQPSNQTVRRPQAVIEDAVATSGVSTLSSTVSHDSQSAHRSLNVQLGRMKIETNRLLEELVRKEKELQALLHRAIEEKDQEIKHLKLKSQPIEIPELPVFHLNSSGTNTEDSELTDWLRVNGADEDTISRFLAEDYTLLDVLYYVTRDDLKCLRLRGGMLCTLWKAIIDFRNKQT

[3] = target: Casein kinase I isoform gamma-3 (Homo sapiens) (UniProt Q9Y6M4); assay: Inhibition of human recombinant CK1g3 at 15 nM in presence of ATP by radiometric assay relative to control
Sequence of Casein kinase I isoform gamma-3 (Homo sapiens) (Q9Y6M4 whole entry, looked up, canonical isoform): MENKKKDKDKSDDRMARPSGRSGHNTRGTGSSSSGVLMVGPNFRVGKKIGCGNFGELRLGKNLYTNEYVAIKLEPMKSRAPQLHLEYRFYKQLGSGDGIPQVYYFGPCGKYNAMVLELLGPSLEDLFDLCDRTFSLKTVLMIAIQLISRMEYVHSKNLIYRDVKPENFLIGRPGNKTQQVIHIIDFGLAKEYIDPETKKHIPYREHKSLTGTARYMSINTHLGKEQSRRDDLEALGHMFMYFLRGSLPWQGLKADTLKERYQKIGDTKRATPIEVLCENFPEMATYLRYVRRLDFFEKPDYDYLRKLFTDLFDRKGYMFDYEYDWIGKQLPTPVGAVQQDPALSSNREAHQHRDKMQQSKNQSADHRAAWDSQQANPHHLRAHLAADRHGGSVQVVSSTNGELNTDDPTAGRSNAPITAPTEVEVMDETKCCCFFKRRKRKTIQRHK

[4] = target: Cyclin-dependent kinase 1 (Homo sapiens) (UniProt P06493); assay: Inhibition of human recombinant CDC2 at 15 nM related to control ULK1
Sequence of Cyclin-dependent kinase 1 (Homo sapiens) (P06493 whole entry, looked up): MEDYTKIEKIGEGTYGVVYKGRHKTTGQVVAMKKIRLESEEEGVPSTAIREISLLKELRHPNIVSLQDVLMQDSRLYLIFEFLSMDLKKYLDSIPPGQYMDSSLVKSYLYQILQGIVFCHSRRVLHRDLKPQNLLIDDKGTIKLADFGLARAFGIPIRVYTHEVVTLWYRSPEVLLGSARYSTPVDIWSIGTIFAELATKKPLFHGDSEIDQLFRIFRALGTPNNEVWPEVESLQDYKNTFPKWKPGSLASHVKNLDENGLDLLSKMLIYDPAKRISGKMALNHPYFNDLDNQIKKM

[5] = target: Serine/threonine-protein kinase SIK3 (Homo sapiens) (UniProt Q9Y2K2); assay: Inhibition of human recombinant QSK at 15 nM related to control ULK1
Sequence of Serine/threonine-protein kinase SIK3 (Homo sapiens) (Q9Y2K2 whole entry, looked up): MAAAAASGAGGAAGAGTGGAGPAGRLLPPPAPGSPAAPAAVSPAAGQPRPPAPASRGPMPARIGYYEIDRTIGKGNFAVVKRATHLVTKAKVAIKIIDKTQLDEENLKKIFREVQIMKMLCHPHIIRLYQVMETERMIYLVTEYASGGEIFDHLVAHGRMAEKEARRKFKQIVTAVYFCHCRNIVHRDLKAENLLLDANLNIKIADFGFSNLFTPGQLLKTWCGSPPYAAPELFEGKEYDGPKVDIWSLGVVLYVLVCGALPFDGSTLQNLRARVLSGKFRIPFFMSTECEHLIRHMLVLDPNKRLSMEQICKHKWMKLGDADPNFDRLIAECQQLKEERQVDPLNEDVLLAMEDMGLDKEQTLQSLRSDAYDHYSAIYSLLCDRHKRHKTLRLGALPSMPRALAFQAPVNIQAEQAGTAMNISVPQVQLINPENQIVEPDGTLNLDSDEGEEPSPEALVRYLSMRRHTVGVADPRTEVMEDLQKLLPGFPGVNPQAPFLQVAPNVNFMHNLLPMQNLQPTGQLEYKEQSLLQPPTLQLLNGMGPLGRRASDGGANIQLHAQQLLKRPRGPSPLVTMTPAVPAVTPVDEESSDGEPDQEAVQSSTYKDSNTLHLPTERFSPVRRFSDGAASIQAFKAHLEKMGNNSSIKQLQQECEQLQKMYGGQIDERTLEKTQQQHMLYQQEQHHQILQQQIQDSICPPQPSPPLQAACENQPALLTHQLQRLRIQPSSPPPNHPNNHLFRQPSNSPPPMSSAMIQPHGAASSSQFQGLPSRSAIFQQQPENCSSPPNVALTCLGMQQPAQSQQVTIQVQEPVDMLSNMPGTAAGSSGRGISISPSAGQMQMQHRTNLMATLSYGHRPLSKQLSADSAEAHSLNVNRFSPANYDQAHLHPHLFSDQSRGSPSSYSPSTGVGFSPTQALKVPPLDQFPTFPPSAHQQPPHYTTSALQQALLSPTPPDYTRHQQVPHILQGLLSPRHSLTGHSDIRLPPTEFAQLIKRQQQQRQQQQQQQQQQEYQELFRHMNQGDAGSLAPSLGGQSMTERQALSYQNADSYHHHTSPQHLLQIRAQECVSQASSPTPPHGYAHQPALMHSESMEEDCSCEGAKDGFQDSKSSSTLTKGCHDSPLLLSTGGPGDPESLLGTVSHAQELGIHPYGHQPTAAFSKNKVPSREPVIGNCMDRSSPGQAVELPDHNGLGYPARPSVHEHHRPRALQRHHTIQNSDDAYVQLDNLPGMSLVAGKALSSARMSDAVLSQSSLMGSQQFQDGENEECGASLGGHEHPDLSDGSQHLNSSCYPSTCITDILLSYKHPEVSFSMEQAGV

[6] = target: Rho-associated protein kinase 1 (Homo sapiens) (UniProt Q13464); assay: Inhibition of human recombinant ROCK1 at 15 nM related to control ULK1
Sequence of Rho-associated protein kinase 1 (Homo sapiens) (Q13464 2-1354 limits assumed): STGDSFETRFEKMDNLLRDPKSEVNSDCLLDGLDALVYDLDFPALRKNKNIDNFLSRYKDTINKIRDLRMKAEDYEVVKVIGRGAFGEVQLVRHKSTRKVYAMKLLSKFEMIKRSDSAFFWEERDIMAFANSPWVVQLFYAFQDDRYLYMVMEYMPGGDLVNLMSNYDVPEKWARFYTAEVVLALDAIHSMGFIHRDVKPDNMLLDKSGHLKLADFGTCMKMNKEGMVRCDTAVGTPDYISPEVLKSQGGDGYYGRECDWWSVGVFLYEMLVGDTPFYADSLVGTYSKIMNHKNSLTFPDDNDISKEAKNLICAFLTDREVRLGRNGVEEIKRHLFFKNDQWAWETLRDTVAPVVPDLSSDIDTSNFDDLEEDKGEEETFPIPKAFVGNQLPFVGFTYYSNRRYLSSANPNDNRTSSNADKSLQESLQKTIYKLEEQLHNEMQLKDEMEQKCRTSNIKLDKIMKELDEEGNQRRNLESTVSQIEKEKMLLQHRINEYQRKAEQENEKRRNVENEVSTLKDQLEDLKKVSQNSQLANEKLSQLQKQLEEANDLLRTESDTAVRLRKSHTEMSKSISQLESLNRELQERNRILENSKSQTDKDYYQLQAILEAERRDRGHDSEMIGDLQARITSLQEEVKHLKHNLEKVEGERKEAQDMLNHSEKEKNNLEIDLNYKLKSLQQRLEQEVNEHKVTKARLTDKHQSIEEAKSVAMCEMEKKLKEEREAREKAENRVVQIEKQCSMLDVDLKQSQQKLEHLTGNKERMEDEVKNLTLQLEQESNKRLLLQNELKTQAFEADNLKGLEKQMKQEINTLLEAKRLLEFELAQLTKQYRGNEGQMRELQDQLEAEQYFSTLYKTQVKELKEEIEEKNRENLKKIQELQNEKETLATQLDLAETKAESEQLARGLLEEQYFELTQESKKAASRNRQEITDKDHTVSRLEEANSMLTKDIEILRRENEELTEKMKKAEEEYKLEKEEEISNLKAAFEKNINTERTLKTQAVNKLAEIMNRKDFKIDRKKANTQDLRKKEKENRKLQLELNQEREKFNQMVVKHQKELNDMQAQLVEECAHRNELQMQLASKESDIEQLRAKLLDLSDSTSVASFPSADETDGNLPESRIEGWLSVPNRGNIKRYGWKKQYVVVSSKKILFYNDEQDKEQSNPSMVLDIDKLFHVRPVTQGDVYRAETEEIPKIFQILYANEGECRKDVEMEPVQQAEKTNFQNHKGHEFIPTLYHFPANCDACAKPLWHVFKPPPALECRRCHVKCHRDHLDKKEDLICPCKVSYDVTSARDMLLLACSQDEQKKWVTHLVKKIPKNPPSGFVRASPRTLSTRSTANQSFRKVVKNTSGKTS

U2OS [7] = assay: Inhibition of autophagy in human U2OS cells assessed as reduction in phagophore formation at 5 uM incubated for 2.5 hrs by Fluorescent microscopy based analysis; format: functional, cell-based
How it was run: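 U2OS cells treated 2.5 hr with vehicle or 100 nM AZD8055, with or without 5 μM inhibitor; fixed and immunostained for endogenous ATG12; ATG12-positive puncta (phagophores) assessed by fluorescence microscopy.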

U2OS [8] = assay: Inhibition of autophagy in human U2OS cells assessed as BafA1-induced LC3B-II accumulation preincubated with compound for 3 hrs followed by BafA1 induction and measured after 1.5 hr under starvation condition by immunoblotting analysis; format: functional, cell-based; conditions: dose <= 5.0 µM, time 4.5 hrs
How it was run: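 U2OS cells kept 3 hr in full growth medium or HBSS-based starvation medium with or without inhibitor; BafA1-induced LC3B-II accumulation quantified by immunoblotting against β-actin.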

[9] = target: Bone morphogenetic protein receptor type-1B (Homo sapiens) (UniProt O00238); assay: Inhibition of human recombinant BMPR1B at 40 nM in presence of ATP by radiometric assay relative to control
Sequence of Bone morphogenetic protein receptor type-1B (Homo sapiens) (O00238 whole entry): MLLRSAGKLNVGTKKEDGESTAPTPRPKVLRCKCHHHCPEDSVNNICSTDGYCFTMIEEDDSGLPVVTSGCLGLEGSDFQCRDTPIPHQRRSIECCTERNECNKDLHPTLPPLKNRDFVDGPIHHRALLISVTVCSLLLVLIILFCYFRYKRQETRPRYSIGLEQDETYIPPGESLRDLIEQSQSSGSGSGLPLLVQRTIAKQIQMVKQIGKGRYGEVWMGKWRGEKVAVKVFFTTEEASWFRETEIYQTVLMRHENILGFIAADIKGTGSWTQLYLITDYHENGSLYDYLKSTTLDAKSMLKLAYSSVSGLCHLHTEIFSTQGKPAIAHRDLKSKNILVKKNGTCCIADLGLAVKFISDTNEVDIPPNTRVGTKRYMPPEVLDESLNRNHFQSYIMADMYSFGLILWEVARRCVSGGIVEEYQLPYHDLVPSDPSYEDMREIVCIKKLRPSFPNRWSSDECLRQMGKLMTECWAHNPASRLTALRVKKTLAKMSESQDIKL
How it was run: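 Part of a radiometric in vitro activity panel of 327 recombinant human kinases. Each kinase was tested in duplicate at one inhibitor concentration. Activity remaining was expressed as a percentage of the vehicle control, and percent inhibition was taken as 100 minus that value.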

[10] = target: Casein kinase II subunit alpha' (Homo sapiens) (UniProt P19784); assay: Inhibition of human recombinant CK2a2 at 40 nM in presence of ATP by radiometric assay relative to control
Sequence of Casein kinase II subunit alpha' (Homo sapiens) (P19784 whole entry, looked up): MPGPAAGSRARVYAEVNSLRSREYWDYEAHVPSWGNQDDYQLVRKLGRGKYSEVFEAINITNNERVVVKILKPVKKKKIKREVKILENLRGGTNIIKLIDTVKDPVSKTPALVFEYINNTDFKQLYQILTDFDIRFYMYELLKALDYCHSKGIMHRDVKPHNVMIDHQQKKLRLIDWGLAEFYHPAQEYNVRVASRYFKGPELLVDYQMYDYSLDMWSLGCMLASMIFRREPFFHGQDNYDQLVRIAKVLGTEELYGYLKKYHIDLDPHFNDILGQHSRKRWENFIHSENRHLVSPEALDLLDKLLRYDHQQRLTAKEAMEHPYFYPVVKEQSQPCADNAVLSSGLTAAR

Sequence of Fibroblast growth factor receptor 3 (Homo sapiens) (P22607 23-806 limits assumed): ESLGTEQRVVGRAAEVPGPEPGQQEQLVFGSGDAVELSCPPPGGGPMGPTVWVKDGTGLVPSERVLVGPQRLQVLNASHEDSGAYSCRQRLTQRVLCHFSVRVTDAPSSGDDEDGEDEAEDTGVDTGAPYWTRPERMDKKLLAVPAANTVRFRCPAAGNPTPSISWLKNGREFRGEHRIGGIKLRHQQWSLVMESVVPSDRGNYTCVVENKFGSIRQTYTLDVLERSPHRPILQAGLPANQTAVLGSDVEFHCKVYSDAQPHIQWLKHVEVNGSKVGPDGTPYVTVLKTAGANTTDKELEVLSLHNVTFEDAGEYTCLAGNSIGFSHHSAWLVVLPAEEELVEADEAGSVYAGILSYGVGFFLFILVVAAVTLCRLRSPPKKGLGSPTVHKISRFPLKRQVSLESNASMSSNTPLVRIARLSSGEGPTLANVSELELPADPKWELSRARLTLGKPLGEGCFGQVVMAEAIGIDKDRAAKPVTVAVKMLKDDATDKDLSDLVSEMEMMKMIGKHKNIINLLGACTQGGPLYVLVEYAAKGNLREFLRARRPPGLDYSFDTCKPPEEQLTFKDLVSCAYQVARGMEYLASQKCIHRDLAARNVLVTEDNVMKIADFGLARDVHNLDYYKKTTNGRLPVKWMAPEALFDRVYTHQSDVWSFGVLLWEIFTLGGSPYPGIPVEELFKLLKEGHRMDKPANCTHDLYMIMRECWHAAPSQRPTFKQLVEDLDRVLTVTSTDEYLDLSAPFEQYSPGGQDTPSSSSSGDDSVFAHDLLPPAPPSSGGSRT

- inhibition [1]: 42%
- inhibition [2]: 0%
SMILES: CNC(=O)c1ccccc1Oc1nc(Nc2cc(OC)c(OC)c(OC)c2)ncc1Br

- inhibition [3]: 3%
- fold change (FC) [4]: 0.27
- fold change (FC) [5]: 0.98
- fold change (FC) [6]: 0.09
SMILES: CC(C)[C@H](NC(=O)c1cc(-c2cnn3cc(-c4ccc(OCCN5CCCCC5)cc4)cnc23)cs1)C(F)(F)F

- inhibition [9]: 0%
- inhibition [10]: 8%
SMILES: O=C(N[C@@H](C1CC1)C(F)(F)F)c1cc(-c2cnn3cc(-c4ccc(F)cc4)cnc23)cs1
- inhibition (U2OS [7]): Active
- inhibition (U2OS [8]): Dose-Dependent Effect

— ChEMBL document CHEMBL5653631, “A Potent and Selective ULK1 Inhibitor Suppresses Autophagy and Sensitizes Cancer Cells to Nutrient Stress” (iScience, 2018)
